Screening results (PubChem)
Hits are enriched below; roughly 1.7% of the tested compounds scored in any of these assays.
APJ agonist = APJ receptor agonism | CHO-K1 APJ PathHunter beta-arrestin, luminescence; 0% DMSO wells, 100% apelin | AID 2520 | P35414 | 0.11% of 330,000 active | activation, % at 20 µM;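 active = activation more than six SD over the plate average, tested at 20 µM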;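 also: 0% = DMSO alone and 100% = apelin-13 at 10 nM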
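Assay system: CHO-K1 APJ beta-arrestin complementation cell line / Compound: single test compound dose, 20 µM final, 1% DMSO / Times: overnight seeding, 90 min compound at 25 °C, 1 h detection / Technique: beta-gal luminescence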
CXCR6 block = blocks human CXCR6 beta-arrestin recruitment | O00574 | CHO-K1 PathHunter CXCR6 beta-arrestin, luminescence | inhibition, % at 20 µM | 0.36% of 360,000 active | AID 602244; in the data active = inhibition above about 34%, passing the limit was not always enough;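 also: antagonist mode with CXCL16 agonist at 10 nM final; 0% = 10 nM CXCL16 with DMSO and 100% = unstimulated wells without agonist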
CCR6 antag = CCR6 (human) receptor antagonism; inhibition, % at 20 µM; 0.49% of 340,000 active; P51684; CHO-K1 CCR6 PathHunter beta-arrestin, luminescence, CCL20-stimulated;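 active = compounds whose inhibition of the agonist-driven luminescence signal at 20 µM reaches about 50%, limit read from the data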;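 also: cells stimulated with CCL20 at 14 nM final; plate controls were DMSO with CCL20 for no effect and DMSO without agonist for full effect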
Target sequence (P51684 whole entry, looked up): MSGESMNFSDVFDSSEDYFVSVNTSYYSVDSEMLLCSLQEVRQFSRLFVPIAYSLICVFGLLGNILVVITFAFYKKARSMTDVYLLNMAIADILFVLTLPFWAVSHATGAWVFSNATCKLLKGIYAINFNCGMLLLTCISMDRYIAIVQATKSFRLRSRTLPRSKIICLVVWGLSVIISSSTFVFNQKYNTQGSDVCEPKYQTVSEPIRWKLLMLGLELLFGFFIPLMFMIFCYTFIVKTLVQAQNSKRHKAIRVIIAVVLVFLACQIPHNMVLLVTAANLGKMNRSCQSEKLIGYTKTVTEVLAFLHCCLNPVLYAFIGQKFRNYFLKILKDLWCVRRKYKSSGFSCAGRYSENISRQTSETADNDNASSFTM
PfG6PD inh = PfG6PD (Plasmodium falciparum) enzyme inhibition | PfGluPho enzyme, NADPH resazurin-diaphorase fluorescence | AID 504690 | 0.78% of 350,000 active | inhibition, % at 20 µM;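 active = inhibition reaching at least a set limit at 20 µM in the primary screen, cut at about 59% in these data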;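 also: 0% = DMSO wells with substrate and 100% = DMSO wells lacking glucose-6-phosphate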
APJ antag = blocks the human apelin receptor APJ. CHO-K1 APJ beta-arrestin complementation, luminescence. P35414. AID 2521. 0.32% of 330,000 active. inhibition, % at 20 µM;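 active = inhibition above about 40% at 20 µM, limit read from the data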;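 also: cells challenged with 10 nM apelin-13 agonist together with compound; plate controls were apelin-13 plus DMSO wells for no effect and DMSO wells lacking apelin-13 for full effect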
Beta2AR agonist = activates human beta-2 adrenergic receptor causing internalization; Am2.2-beta2AR cells, FAP receptor internalization, flow cytometry; P07550; response, % (test concentration not listed); AID 504454; 0.43% of 340,000 active;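 active = response above a set limit, near 3 SD of response in nonfluorescent compounds, cut at about 42% in these data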
The depositor's hits bear a star; / = no result given.

SMILES	APJ agonist	CXCR6 block	CCR6 antag	PfG6PD inh	APJ antag	Beta2AR agonist
COc1cc(OC)cc(C(=O)NCCc2cnc[nH]2)c1	-3	-4	-8	-1	-18	1
COc1ccccc1CC(=O)NCCN1CCCCC1	-2	6	-13	-5	7	2
O=[N+]([O-])c1ccc(N=Nc2c(Cl)cc(O)cc2Cl)cc1	/	44*	74*	15	/	55*
O=c1c2cc(F)ccc2sn1-c1ccccc1	8	12	35	114*	-2	-11
Nc1ccccc1SC(CC(=O)c1ccccc1)c1ccccc1 (stereo unspecified)	/	11	/	39	/	/
CCOC(=O)Cc1ccc(NC(=O)c2cccc([N+](=O)[O-])c2)cc1	-1	2	-32	16	-17	5
CN(C)C(=O)CCc1ccc2c3c([nH]c2c1)[C@]1(C)[C@@H](C(=O)N2CCCCC2)C[C@H](CC(=O)NCC24CC5CC(CC(C5)C2)C4)C(=O)N1CC3	/	7	19	21	/	-8
O=C1N=c2ccccc2=C1c1sc(NS(=O)(=O)Cc2ccccc2)nc1O	-6	10	76*	-39	13	0
Cn1c(/C=C/c2cccc([N+](=O)[O-])c2)c([N+](=O)[O-])c(=O)n(C)c1=O	-4	4	10	-11	22	-3
Cc1ccc(N2C(=O)c3ccccc3C2C(=O)c2ccc(C)c(C)c2O)cc1 (stereo unspecified)	1	0	9	27	3	6
Cn1c(=O)c2cc3ccccc3nc2n(C)c1=O	-7	-1	-8	-8	16	-1
Cc1n[nH]c(C)c1Sc1ccccc1N=Cc1cc(Cl)cc([N+](=O)[O-])c1O	-2	55*	44	20	23	2
COc1cccc(/C=C/C(=O)c2cccc([N+](=O)[O-])c2)c1	-1	-1	4	4	2	94*
Cc1cc(C)c2c(=O)n(CC(=O)NCCCN3CCOCC3)sc2n1	0	-18	-10	70*	-120	-3
CC/C(=C\C1CCCCC1)C(NP(=O)(c1ccccc1)c1ccccc1)c1ccccc1 (stereo unspecified)	-2	44*	35	33	21	14
O=C(COC(=O)C1=COCCO1)NCc1ccc(Cl)cc1Cl	/	5	/	10	/	/
O=C(N/N=C/c1cccc2nccnc12)c1ccccc1O	-10	40	66*	8	34	13
COc1cccc(CCNC(=O)CCCC(=O)c2ccccc2)c1	-1	1	11	-12	13	-7
C=C(CN(C)C)C(=O)c1ccc(OC2OC(COC(C)=O)C(OC(C)=O)C(OC(C)=O)C2OC(C)=O)cc1 (stereo unspecified)	/	90*	100*	49	/	25
COC(=O)c1cc(=O)n(Cc2ccc(OC)c(OC)c2)c(=Nc2ccc(F)cc2)s1	-4	7	19	14	19	72*
O=C(CCC(=O)OCc1ccc([N+](=O)[O-])cc1)Nc1ccccc1Cl	-3	3	-7	13	-2	4
CN1CCN(CCCNC(=O)c2ccc(/C=C3\Sc4ccccc4N(Cc4ccc(F)cc4)C3=O)cc2)CC1	/	-2	10	-22	/	99*
O=C(Nc1ccn(CCCNC2CCN(Cc3ccccc3)CC2)c(=O)n1)OCc1ccccc1	/	-2	/	10	/	/
Cc1cccn2c(=O)c3cc(C(=O)NC4CCCCC4)c(=N)n(Cc4ccc(F)cc4)c3nc12	-4	10	14	50	27	78*
C[C@H](NC(=O)c1cc2cc(Cl)ccc2n1C)C(=O)N[C@@H](C(=O)O)c1ccccc1	-4	6	8	-23	8	-4
SMILES	APJ agonist	CXCR6 block	CCR6 antag	PfG6PD inh	APJ antag	Beta2AR agonist
Cc1cc(N(C)/N=C/c2ccccc2O)nc(-c2ccccc2O)n1	-1	42*	56*	4	12	3
Cc1cc(NC(=O)CN2CCN(S(=O)(=O)c3ccc(Cl)cc3)CC2)no1	-3	4	-1	3	16	-6
COCCC(=O)N1CCC(Oc2ccc(C(=O)N3C[C@@H]4CCC[C@H]3C4)cc2)CC1	-1	-3	7	-15	-4	9
Cc1ccc(S(=O)(=O)N/N=C\c2cc([N+](=O)[O-])ccc2Cl)cc1	-10	29	40	-3	21	-6
COc1ccc(-c2sc(NC(=O)c3ccc(C)cc3)nc2-c2ccc([N+](=O)[O-])cc2)cc1	-2	20	52*	-13	14	0
Cc1ccc(Nc2nc(N/N=C\c3ccc4c(c3)OCO4)nc(N3CCOCC3)n2)cc1	-1	5	0	-10	-13	25
Cc1cc2c(cc1S(=O)(=O)CCC(=O)Nc1cccc(C(F)(F)F)c1)OCC(=O)N2	-4	-11	5	4	-19	4
O=C1NC[C@H](c2ccccc2)OC(=O)[C@H](Cc2ccc(F)cc2)CC/C=C/C[C@H]1CC(=O)N(CCO)Cc1ccccc1	/	48*	33	-8	/	16
COc1ccccc1C(=O)N/C(N)=N/c1nc2ccccc2o1	-9	26	75*	10	19	1
C#CCOCCOCCOCCNc1nc(N2CCN(C(=O)CCCCCCCCCCNC(=O)[C@@H](CCC(=O)O)n3cc(CCCCCN)nn3)CC2)nc(N2CCN(C(=O)CCCCCCCCCCNC(=O)[C@H]([C@@H](C)CC)n3cc(CCCCCN)nn3)CC2)n1	4	6	6	8	7	52*
CC(=O)NC(CC(=O)Oc1ccc(C)cc1Br)c1ccccc1 (stereo unspecified)	3	-4	16	8	-7	6
O=C(Oc1coc(CSc2ncccn2)cc1=O)c1cccc([N+](=O)[O-])c1	2	2	1	8	22	8
Cn1nccc1-c1coc2c(C(=O)NCc3ccccc3)cccc12	/	-1	/	/	/	/
O=C(C(Cc1ccccc1)N1C(=O)C2C3C=CC(C3)C2C1=O)N1CCCCC1 (stereo unspecified)	-4	-18	108*	5	-22	-3
COc1ccc(C)cc1NC(=O)CN1C(=O)C2CC=CCC2C1=O (stereo unspecified)	-5	-3	-1	12	-6	-8
NS(=O)(=O)c1ccc(NCc2cc(Cl)ccc2OCc2ccccc2F)cc1	-3	-12	54*	-2	-5	7
N#C/C(=C/c1cccc([N+](=O)[O-])c1)C(=O)Nc1ccccc1O	-1	2	16	2	1	57*
CN(C)CC(CCC(CN(C)C)C(=O)c1ccccc1)C(=O)c1ccccc1 (stereo unspecified)	/	76*	98*	20	/	41
Cc1c(C(=O)NCCN(C)C)n(C)c(=O)c2ccccc12	/	0	/	/	/	/
N#C/C(=C\c1cccc([N+](=O)[O-])c1)C(=O)NCc1ccc(Cl)cc1	/	65*	/	33	/	42
O=C1CCC(C(=O)N2CCc3c(Cl)cccc3C2)CN1CCCN1CCOCC1 (stereo unspecified)	-2	-2	15	-6	8	-6
O=C(Cn1cnc([N+](=O)[O-])c1)NCCc1ccccc1	-2	-1	6	-13	0	3
